SENP7 block = SENP7 protease inhibitors, primary screen, biochemical, luminescence, uHTS; Sentrin-specific protease 7 (Homo sapiens), Q9BQF6; recombinant SENP7, Z-RLRGG-aminoluciferin luminescence, 40 min; inhibition, % at 5 µM; actives 1.5% (n = 330,000);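 active = inhibition above about 50% at the single test dose, limit read from the data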;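 also: plate controls were DMSO with enzyme for no effect and no enzyme buffer wells for full effect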
Target sequence (Q9BQF6 706-1050 limits assumed): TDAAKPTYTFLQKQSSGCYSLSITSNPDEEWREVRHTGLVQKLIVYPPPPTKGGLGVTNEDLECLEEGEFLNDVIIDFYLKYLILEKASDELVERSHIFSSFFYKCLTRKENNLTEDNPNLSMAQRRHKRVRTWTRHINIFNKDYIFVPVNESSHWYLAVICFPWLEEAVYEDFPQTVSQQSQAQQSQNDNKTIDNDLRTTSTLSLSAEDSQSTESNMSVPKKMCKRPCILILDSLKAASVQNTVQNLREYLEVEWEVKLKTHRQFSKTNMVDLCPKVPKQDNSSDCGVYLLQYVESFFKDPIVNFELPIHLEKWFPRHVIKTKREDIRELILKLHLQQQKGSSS
SENP1 FRET inh = human SENP1 catalytic domain inhibitors, primary screen, biochemical, FRET, uHTS. actives 0.21% (n = 360,000). inhibition, % at 10 µM. recombinant SENP1 catalytic domain, CyPet-SUMO1-YPet FRET cleavage. Sentrin-specific protease 1 (Homo sapiens), Q9P0U3;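 active = inhibition at least 30% at 10 µM, raw YFP signal under a set limit, fluorescence ratio 0.5 to 1.5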;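 also: 0% = enzyme with DMSO and 100% = no enzyme wells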
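Test system: recombinant human SENP1 catalytic domain, His6-tagged / Medium: pH 8 Tris buffer with EDTA, NaCl, BME, BSA, NP40, catalase / Also added: SUMO1 FRET substrate flanked by Cypet and Ypet, 25 nM / Times: 50 min reaction at room temperature / Signal: FRET, CFP and YFP emission / Control set: no-enzyme low control and enzyme-plus-DMSO high control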
Platelet DG rel = inhibitors of platelet dense granule secretion, primary screen, cell-based, MLPCN, human platelets; actives 0.22% (n = 300,000); AID 1663, 2009; human platelet-rich plasma, SFLLRN dense granule ATP release, luminescence; inhibition, %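 (compounds screened at 7.5 µM in platelet-rich plasma)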;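 active = mean replicate score, as percent of positive control, at or above 50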
SENP6 block = SENP6 protease inhibitors, primary screen, biochemical, luminescence, uHTS. Recombinant SENP6 catalytic domain, aminoluciferin luminescence. inhibition, % at 10 µM. actives 1.8% (n = 330,000). AID 2599, 2010;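 active = inhibition above about 50% at the single tested dose, limit read from the data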;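 also: plate controls were DMSO wells with enzyme for no effect and DMSO wells lacking enzyme for full effect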
SENP8 block-1 = SENP8 protease inhibitors, primary screen, biochemical, luminescence. Sentrin-specific protease 8 (Homo sapiens), Q96LD8. purified SENP8, Z-RLRGG-aminoluciferin cleavage. inhibition, % at 10 µM. actives 1.2% (n = 330,000). AID 2540, 2010; in the data active = inhibition above about 50%
Target sequence (Q96LD8 whole entry, looked up): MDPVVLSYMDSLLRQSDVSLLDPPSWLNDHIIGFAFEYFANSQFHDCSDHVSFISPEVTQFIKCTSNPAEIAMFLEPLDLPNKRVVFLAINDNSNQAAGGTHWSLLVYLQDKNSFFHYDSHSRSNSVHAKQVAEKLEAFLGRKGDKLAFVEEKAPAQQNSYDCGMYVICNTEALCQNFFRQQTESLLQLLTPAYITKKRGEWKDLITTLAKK
SENP8 block-2 = human SENP8 protease inhibitors, primary screen, biochemical, fluorescence, Nedd8 protein substrate, uHTS; Sentrin-specific protease 8 (Homo sapiens), Q96LD8; recombinant SENP8; inhibition, % at 20 µM; actives 0.64% (n = 360,000); AID 602440, 2012; in the data active = inhibition mostly above about 40%, no sharp cut-off; inactive = mostly below about 27%
SENP8 confirm = SENP8 protease inhibitors, retest, confirmation, biochemical, luminescence, single concentration; shares compounds with SENP7 block; Recombinant SENP8, Z-RLRGG-aminoluciferin luminescence, 60 min; actives 40% (n = 6,200); inhibition, % at 12.5 µM;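 active = mean inhibition across replicates above about 50%, limit read from the data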
SENP6 conf = SENP6 protease inhibitors, confirmation, biochemical, luminescence, single concentration; shares compounds with SENP7 block; recombinant SENP6, Z-RLRGG-aminoluciferin luminescence; inhibition, % at 12.5 µM; actives 58% (n = 6,200); AID 488915, 2010
SENP7 confirm = SENP7 protease inhibitors, retest, confirmation, biochemical, luminescence, single concentration | shares compounds with SENP7 block | recombinant SENP7, Z-RLRGG-aminoluciferin luminescence, 40 min | inhibition, % at 12.5 µM | actives 69% (n = 6,200) | AID 488917, 2010
Casp3 select = caspase-3 protease inhibitors, confirmation, selectivity assay for SENP inhibitor project, biochemical, single concentration; shares compounds with SENP7 block; inhibition, % at 12.5 µM; actives 60% (n = 6,200); purified caspase-3, Z-DEVD-aminoluciferin luminescence, 60 min;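 active = mean inhibition above about 50%, limit read from the data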;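 also: plate controls were enzyme with DMSO for no effect and wells without caspase-3 for full effect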
SENP luc ctr = counter-screen for SENP inhibitors: luminescence interference; actives 39% (n = 6,200); shares compounds with SENP7 block; inhibition, % at 12.5 µM; Pre-incubated SENP8/Z-RLRGG-aminoluciferin, luciferase luminescence interference;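 active = mean inhibition above about 50% when retested at one dose, limit read from the data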;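 also: plate controls were DMSO wells with completed reaction for no effect and substrate without enzyme for full effect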
Starred values were filed as active, the others as inactive; . = no result shown. Hits are enriched below; roughly 2.6% of the tested compounds scored in any of these assays.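 The calls were made as follows, unless noted: active = mean inhibition above about 50% in the one-dose retest (limit read from the data); inactive = the rest.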

SMILES | SENP7 block | SENP1 FRET inh | Platelet DG rel | SENP6 block | SENP8 block-1 | SENP8 block-2 | SENP8 confirm | SENP6 conf | SENP7 confirm | Casp3 select | SENP luc ctr
COc1ccc(/C=N/Nc2ccc(C(=O)O)cc2)c(OC)c1OC | 21 | 2 | 13 | -7 | 7 | -197 | . | . | . | . | .
Cc1cc(S(=O)(=O)Nc2ccc(C(=O)NCc3cccnc3)cc2)ccc1F | 15 | 0 | 5 | -8 | -6 | 2 | . | . | . | . | .
O=c1cc(-c2ccc3c(c2)OCCO3)oc2ccc(Cl)cc12 | 91* | -9 | -3 | 36 | 16 | -398 | 23 | 26 | 43 | 41 | 11
C#CCN1C(=O)C2(OCCO2)c2ccccc21 | 0 | 1 | 4 | 19 | -8 | 10 | . | . | . | . | .
CCOc1ccc(NC(=O)c2nccnc2CO)cc1 | 48 | 0 | 20 | 53* | 14 | -12 | 38 | 35 | 74* | 82* | 55*
CN(C)c1ccc(N=Cc2nc(-c3ccccc3)oc2OC(=O)c2cccc(Br)c2)cc1 | 47 | -27 | -2 | 78* | 49 | 8 | -23 | 10 | 16 | 36 | 27
O=C1c2ccccc2C(=O)C1c1nccc2ccccc12 | 96* | -13 | 9 | 97* | 59* | 34 | 87* | 81* | 98* | 92* | 29
COc1ccc2cc(-c3cccnc3)ncc2c1 | 58* | -5 | . | 53* | 40 | -154 | 38 | 38 | 81* | 73* | 62*
c1ccc2sc(Nc3nc4cc5c(cc4s3)OCO5)nc2c1 | 64* | -25 | -6 | 25 | -11 | -328 | 5 | 12 | 36 | 22 | 10
COc1ccc(CC(=O)N(CCC2=CCCCC2)c2c(N)n(Cc3ccccc3)c(=O)[nH]c2=O)cc1OC | 0 | -4 | 0 | 10 | -8 | 9 | . | . | . | . | .
Cc1sc(NC(=O)c2ccccc2)c(C#N)c1-c1ccccc1 | -5 | -14 | 1 | 62* | 25 | -3 | 6 | -7 | 29 | 16 | 1
COc1cc(NC(=O)COc2ccc(-n3cnnn3)cc2)cc(OC)c1OC | -6 | 0 | . | -22 | 8 | -4 | . | . | . | . | .
Cc1cnc(C(=O)OCC(=O)Nc2cccc(S(=O)(=O)N3CCOCC3)c2)cn1 | 4 | -3 | . | -20 | -6 | 1 | . | . | . | . | .
Cc1ccc(S(=O)(=O)N2CCCCC2)cc1NC(=O)c1nn(C)c(=O)c2ccccc12 | -5 | 1 | . | -18 | -1 | -1 | . | . | . | . | .
O=C1C(=O)N(Cc2ccccc2)C(=O)N1CCN1C(=O)c2ccccc2C1=O | -9 | -2 | 8 | -39 | -11 | 9 | . | . | . | . | .
CCNC(=O)CC1SC(=Nc2ccc(C)c([N+](=O)[O-])c2)N(C)C1=O (stereo not given) | -3 | 1 | -6 | -6 | 2 | 20 | . | . | . | . | .
COc1ccc(-c2cc(=O)n(-c3nc4ccccc4[nH]3)[nH]2)cc1 | 34 | -94 | 13 | 91* | 87* | -64 | -4 | 92* | 101* | 96* | 54*
CSc1cccc(NC(=O)Nc2ccccc2C(N)=O)c1 | 78* | 2 | -6 | 77* | 64* | -173 | 6 | 64* | 87* | 63* | 25
COc1ccc2c(c1OC)C(=O)OC2C1c2c(cc3c(c2OC)OCO3)CCN1C (stereo not given) | 1 | 1 | -3 | -15 | 3 | -12 | . | . | . | . | .
Nc1cc(Cl)nc(N/N=C/c2c(O)ccc3ccccc23)n1 | 38 | 48* | 14 | 58* | 32 | -20 | 37 | 47 | 84* | 25 | 13
O=C(C1CCC1)N1CCc2cc(S(=O)(=O)NC3CCCc4ccccc43)ccc21 (stereo not given) | 97* | 0 | 10 | 5 | -3 | 14 | 5 | 6 | 3 | 0 | 4
COCCNC(=O)c1cccc2c(-c3ccnn3C)coc12 | . | 0 | . | . | . | -2 | . | . | . | . | .
Cc1ccc(NC(=S)Nc2cccc3ccccc23)cc1 | 17 | -35 | -21 | 81* | 36 | -463 | 5 | -2 | 2 | 4 | 10
Cc1ccc(CCS(=O)(=O)c2ccc(C(C)(C)C)cc2)cn1 | -10 | 2 | -1 | -12 | -5 | 1 | . | . | . | . | .
Cc1ccc(-n2[nH]c(C)c(C=NC34CN5CN(CN(C5)C3)C4)c2=O)cc1C | 12 | 2 | -10 | -12 | -10 | 27 | . | . | . | . | .
SMILES | SENP7 block | SENP1 FRET inh | Platelet DG rel | SENP6 block | SENP8 block-1 | SENP8 block-2 | SENP8 confirm | SENP6 conf | SENP7 confirm | Casp3 select | SENP luc ctr
CCNc1nc2c(c(=O)n(C)c(=O)n2C)n1CCCc1ccccc1 | 5 | 2 | -3 | -1 | 4 | 4 | . | . | . | . | .
C/C(=N/NC(=O)c1cccs1)c1cccs1 | 62* | 1 | 1 | 33 | 15 | -12 | 25 | 25 | 70* | 63* | 32
S=C(NCc1ccccc1)Nc1cccc2cnccc12 | -2 | 3 | 0 | -18 | -9 | -4 | . | . | . | . | .
CCC(=O)N1CCCC(C(=O)NS(=O)(=O)c2cc(C)c(Cl)cc2C)CC1 (stereo not given) | . | -1 | . | . | . | 16 | . | . | . | . | .
Cc1ccc2c(c1)nnn2C1CCN(CC(=O)N2CCN(c3ccc(F)cc3)CC2)CC1 | 64* | 2 | -3 | -9 | 3 | 10 | 8 | 7 | 2 | 0 | 5
Cc1ccc([C@H]2C[C@H](O)[C@@H](n3cc(COC(=O)c4ccccc4)nn3)CN2Cc2cccs2)cc1 | . | -2 | . | . | . | -7 | . | . | . | . | .
CN1CCc2c(sc(NC(=O)c3ccc4ccccc4c3)c2C(N)=O)C1 | 68* | -19 | 43 | 62* | 67* | -315 | 59* | 61* | 88* | 61* | 44
CCOc1ccc(N=Cc2c(O)c3ccccc3oc2=O)cc1 | 93* | -19 | 10 | 91* | 83* | -20 | 42 | 42 | 56* | 38 | 7
CCCCNc1cc(NC(C)=O)cc2cc(OC)c(OC)cc12 | -10 | 3 | -20 | 51* | 32 | -272 | 27 | 55* | 15 | 2 | 1

Compound activity as filed in PubChem.
